Test results as given in ChEMBL document CHEMBL1138230, “Synthesis and SAR comparison of regioisomeric aryl naphthyridines as potent mGlu5 receptor antagonists” (Bioorg Med Chem Lett, 2007).
pIC50: −log10 of the molar value.

Key:
[1] = target: Metabotropic glutamate receptor 5 (Rattus norvegicus, UniProt P31424); experiment: Antagonist activity at rat mGlu5 receptor expressed in CHO cells assessed as inhibition of quisqualate-stimulated calcium mobilization; format: functional, cell-based
Summary of the method: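 CHO cells stably expressing rat mGlu5; inhibition of quisqualate-stimulated calcium mobilization read by FLIPR. Values are geometric means of two or more experiments.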

[2] = test system: Rattus norvegicus; experiment: Inhibition of change in hind paw weight distribution in monosodium iodoacetate-induced osteoarthritis rat model at 10 mg/kg, ip after 6 hrs; format: organism-based; parameters: dose 10 mg/kg, route intraperitoneal; details: in vivo
[3] = test system: Rattus norvegicus; experiment: Inhibition of change in hind paw weight distribution in monosodium iodoacetate-induced osteoarthritis rat model at 10 mg/kg, ip after 2 hrs; format: organism-based; parameters: dose 10 mg/kg, route intraperitoneal; details: in vivo
[4] = test system: Rattus norvegicus; experiment: Inhibition of change in hind paw weight distribution in monosodium iodoacetate-induced osteoarthritis rat model at 10 mg/kg, ip after 4 hrs; format: organism-based; parameters: dose 10 mg/kg, route intraperitoneal; details: in vivo

Metabotropic glutamate receptor 5, sequence (P31424 whole entry): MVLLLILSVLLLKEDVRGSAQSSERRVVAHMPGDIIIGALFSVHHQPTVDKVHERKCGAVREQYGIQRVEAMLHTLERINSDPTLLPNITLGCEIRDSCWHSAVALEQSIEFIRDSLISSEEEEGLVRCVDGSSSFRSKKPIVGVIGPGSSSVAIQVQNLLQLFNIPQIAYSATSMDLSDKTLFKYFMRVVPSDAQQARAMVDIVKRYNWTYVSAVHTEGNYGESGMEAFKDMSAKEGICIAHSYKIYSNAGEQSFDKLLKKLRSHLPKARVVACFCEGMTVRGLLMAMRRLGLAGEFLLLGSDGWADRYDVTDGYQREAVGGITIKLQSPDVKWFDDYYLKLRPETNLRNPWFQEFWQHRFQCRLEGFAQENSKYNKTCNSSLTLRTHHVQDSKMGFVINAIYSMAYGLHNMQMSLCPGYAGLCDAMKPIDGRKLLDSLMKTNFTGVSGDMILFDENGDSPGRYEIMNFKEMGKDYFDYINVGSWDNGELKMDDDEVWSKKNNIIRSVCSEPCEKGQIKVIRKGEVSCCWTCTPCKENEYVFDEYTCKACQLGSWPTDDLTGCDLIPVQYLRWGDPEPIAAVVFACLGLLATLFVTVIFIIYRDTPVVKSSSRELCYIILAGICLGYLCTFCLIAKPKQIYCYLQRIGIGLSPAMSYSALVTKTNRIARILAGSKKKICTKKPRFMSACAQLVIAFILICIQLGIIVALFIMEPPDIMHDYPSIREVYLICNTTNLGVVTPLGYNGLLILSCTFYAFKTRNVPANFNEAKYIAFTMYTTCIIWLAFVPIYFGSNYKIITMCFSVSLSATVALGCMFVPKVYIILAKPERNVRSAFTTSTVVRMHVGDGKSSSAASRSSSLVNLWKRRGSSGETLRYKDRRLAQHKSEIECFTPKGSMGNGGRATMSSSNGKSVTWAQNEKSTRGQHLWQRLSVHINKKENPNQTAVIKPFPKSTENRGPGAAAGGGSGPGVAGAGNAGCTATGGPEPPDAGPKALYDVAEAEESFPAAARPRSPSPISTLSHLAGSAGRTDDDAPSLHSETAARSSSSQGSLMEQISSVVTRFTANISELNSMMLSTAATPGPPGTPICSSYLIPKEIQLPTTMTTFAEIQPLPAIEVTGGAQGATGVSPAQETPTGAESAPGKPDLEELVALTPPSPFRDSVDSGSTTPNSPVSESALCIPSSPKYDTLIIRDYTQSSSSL

| Compound | pIC50 [1] | also measured |
| --- | --- | --- |
| c1ccc(-c2ccc3cccnc3n2)cc1 | 5.74 |  |
| N#Cc1cccc(-c2ccc3cccnc3n2)c1 | 6.94 |  |
| c1ccc(-c2cc3ncccc3cn2)cc1 | < 4.52 |  |
| Cc1cccc(-c2ccc3ccc(C)nc3n2)c1 | 6.56 |  |
| Cc1ccc2ccc(-c3cccc(C#N)c3)nc2n1 | 6.32 |  |
| Cc1ccc2ccc(-c3cc(F)cc(F)c3)nc2n1 | 6.74 |  |
| Cc1cccc(-c2cc3nc(C)ccc3cn2)c1 | 6.17 |  |
| Cc1ccc2ccc(-c3cccc(Br)c3)nc2n1 | 7.32 |  |
| COc1cccc(-c2cc3nc(C)ccc3cn2)c1 | 5.10 |  |
| COc1cc(OC)cc(-c2cc3nc(C)ccc3cn2)c1 | 6.46 |  |
| Cc1cccc(-c2cc3ncccc3cn2)c1 | 5.90 |  |
| N#Cc1cc(F)cc(-c2cc3ncccc3cn2)c1 | 5.80 |  |
| COCOc1cc(C#N)cc(-c2cc3ncccc3cn2)c1 | 6.33 |  |
| N#Cc1cccc(-c2cnc3cccnc3c2)c1 | 4.73 |  |
| COc1cc(C#N)cc(-c2cc3ncccc3cn2)c1 | 7.17 |  |
| Cc1cccc(-c2ccc3cccnc3n2)c1 | 6.65 |  |
| Cc1ccc2ccc(-c3cccc(Cl)c3)nc2n1 | 6.75 |  |
| COc1cc(C#N)cc(-c2cnc3cccnc3c2)c1 | 7.26 |  |
| COc1cc(OC)cc(-c2ccc3ccc(C)nc3n2)c1 | 7.29 | Activity [2]: Active; Activity [3]: Active; Activity [4]: Active |
| Cc1ccc2ccc(-c3ccccc3)nc2n1 | 6.18 |  |

More lines, main results first:

| pIC50 [1] | Compound | also measured |
| --- | --- | --- |
| 7.35 | Cc1ccc(-c2ccc3cccnc3n2)cc1C |  |
| < 4.52 | Cc1cc(C)cc(-c2cnc3cccnc3c2)c1 |  |
| 5.22 | COc1cc(OC)cc(-c2cc3ncccc3cn2)c1 |  |
| 4.80 | Cc1cccc(-c2cnc3cccnc3c2)c1 |  |
| 4.92 | Cc1ccc(-c2cnc3cccnc3c2)cc1C |  |
| < 4.52 | Cc1ccc2cnc(-c3ccccc3)cc2n1 |  |
| 8.21 | COc1cc(C#N)cc(-c2cc3nc(C)ccc3cn2)c1 |  |
| 5.18 | Cc1cc(F)cc(-c2cc3ncccc3cn2)c1 |  |
| 7.17 | COc1cc(OC)cc(-c2ccc3cccnc3n2)c1 |  |
| 5.53 | Cc1cc(F)cc(-c2cc3nc(C)ccc3cn2)c1 |  |
